Reference: ChEMBL document CHEMBL1122632, “Synthesis and antitumor activity of cis-dichloroplatinum (II)-N-aminated nucleoside complexes” (J Med Chem, 1984)
≈ marks a conversion by molar mass, not a printed value. Where “and” joins values, the source holds several entries; their conditions need not be identical. Equal values may be shown once.

Tests used:
L1210 [1] = assay: Ratio of median survival time of the mice bearing L1210 cells in treated(T) vs. control(C) at a dose of 114 mg/kg x 2 days; assay type: functional, Mus musculus
In short: (§1)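 (BALB/c x DBA/2)F1 mice, 20 g, implanted ip with 10^4 L1210 cells. Test samples in saline (0.2 mL) given ip on days 1 and 5 after tumor inoculation; doses above 100 mg/kg homogenized with Nikkol (7 times by weight) as vehicle. Activity from median survival time of treated group versus control group (T/C).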

L1210 [2] = assay: Ratio of median survival time of the mice bearing L1210 cells in treated(T) vs. control(C) at a dose of 2 mg/kg x 2 days; assay type: functional, Mus musculus; in short: as §1
L1210 [3] = assay: In vitro inhibitory effect on growth of L1210 cells; (10E-6); assay type: functional, cell-based; conditions: Mus musculus
In short: (§2)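 L1210 cells (10^5 in 1 mL) were grown in RPMI 1640 with 10% FCS and kanamycin, at 37 °C in CO2, for 48 h. Compounds were heated at 110 °C for 8 h, dissolved in medium and tested at ≥6 concentrations. Viability was scored by 0.17% Trypan blue exclusion against drug-free controls. IC50 was the concentration halving living cell number, taken from the log-probit dose-response curve.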

L1210 [4] = assay: In vitro inhibition of L1210 (murine leukemia) cell growth.; assay type: functional, cell-based, Mus musculus; conditions: Mus musculus, L1210; read-out: IC50; in short: as §2
L1210 [5] = assay: Median survival time (MST) of mice bearing L1210 cells was determined at a dose of 114 mg/kg x 2 days administered ip.; assay type: functional, Mus musculus; in short: as §1
L1210 [6] = assay: Median survival time (MST) of mice bearing L1210 cells was determined at a dose of 2 mg/kg x 2 days administered ip.; assay type: functional, Mus musculus; in short: as §1
L1210 [7] = assay: Ratio of median survival time of the mice bearing L1210 cells in treated(T) vs. control(C) at a dose of 112 mg/kg x 2 days; assay type: functional, Mus musculus; in short: as §1
L1210 [8] = assay: Ratio of median survival time of the mice bearing L1210 cells in treated(T) vs. control(C) at a dose of 30 mg/kg x 2 days; assay type: functional, Mus musculus; in short: as §1
L1210 [9] = assay: In vitro inhibitory effect on growth of L1210 cells; 1.5*10e-3; assay type: functional, cell-based; conditions: Mus musculus; in short: as §2
L1210 [10] = assay: Median survival time (MST) of mice bearing L1210 cells was determined at a dose of 59 mg/kg x 2 days administered ip; Toxic.; assay type: functional, organism-based; design: dose 59 mg/kg; conditions: Mus musculus
In short: (§3)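 (BALB/c × DBA/2)F1 mice (20 g) were implanted ip with 10^4 L1210 cells. Compounds in saline (0.2 mL) were given ip on days 1 and 5; doses above 100 mg/kg were homogenized with Nikkol (7× by weight). Activity was scored as median survival time of treated mice and expressed as T/C, the ratio of treated to control median survival time.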

L1210 [11] = assay: Median survival time (MST) of mice bearing L1210 cells was determined at a dose of 2 mg/kg x 2 days administered ip; Toxic.; assay type: functional, organism-based; design: dose 2 mg/kg; conditions: Mus musculus; in short: as §3
L1210 [12] = assay: Median survival time (MST) of mice bearing L1210 cells was determined at a dose of 300 mg/kg x 2 days administered ip; Toxic; assay type: functional, organism-based; design: dose 300 mg/kg; conditions: Mus musculus; in short: as §3
L1210 [13] = assay: Ratio of median survival time of the mice bearing L1210 cells in treated(T) vs. control(C) at a dose of 10 mg/kg x 2 days; assay type: functional, organism-based; design: dose 10 mg/kg; conditions: Mus musculus; in short: as §3
L1210 [14] = assay: Ratio of median survival time of the mice bearing L1210 cells in treated(T) vs. control(C) at a dose of 100 mg/kg x 2 days; assay type: functional, organism-based; design: dose 100 mg/kg; conditions: Mus musculus; in short: as §3
L1210 [15] = assay: Ratio of median survival time of the mice bearing L1210 cells in treated(T) vs. control(C) at a dose of 200 mg/kg x 2 days; assay type: functional, organism-based; design: dose 200 mg/kg; conditions: Mus musculus; in short: as §3
L1210 [16] = assay: Ratio of median survival time of the mice bearing L1210 cells in treated(T) vs. control(C) at a dose of 25 mg/kg x 2 days; assay type: functional, organism-based; design: dose 25 mg/kg; conditions: Mus musculus; in short: as §3
L1210 [17] = assay: Ratio of median survival time of the mice bearing L1210 cells in treated(T) vs. control(C) at a dose of 50 mg/kg x 2 days; assay type: functional, organism-based; design: dose 50 mg/kg; conditions: Mus musculus; in short: as §3
L1210 [18] = assay: Median survival time (MST) of mice bearing L1210 cells was determined at a dose of 50 mg/kg x 2 days administered ip.; assay type: functional, organism-based; design: dose 50 mg/kg; conditions: Mus musculus; in short: as §3
L1210 [19] = assay: Median survival time (MST) of mice bearing L1210 cells was determined at a dose of 25 mg/kg x 2 days administered ip.; assay type: functional, organism-based; design: dose 25 mg/kg; conditions: Mus musculus; in short: as §3
L1210 [20] = assay: Median survival time (MST) of mice bearing L1210 cells was determined at a dose of 100 mg/kg x 2 days administered ip.; assay type: functional, organism-based; design: dose 100 mg/kg; conditions: Mus musculus; in short: as §3
L1210 [21] = assay: Median survival time (MST) of mice bearing L1210 cells was determined at a dose of 200 mg/kg x 2 days administered ip.; assay type: functional, organism-based; design: dose 200 mg/kg; conditions: Mus musculus; in short: as §3
L1210 [22] = assay: Median survival time (MST) of mice bearing L1210 cells was determined at a dose of 10 mg/kg x 2 days administered ip.; assay type: functional, organism-based; design: dose 10 mg/kg; conditions: Mus musculus; in short: as §3
Mus musculus [23] = assay: Blood urea nitrogen values in ICR mice after intraperitoneal administration at an equivalent molar dose of the LD50 of […](13 mg/kg) on day 3; assay type: functional, organism-based
In short: (§4)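 ICR mice (25-30 weeks, 39 ± 4 g), 5-6 per group, given one ip dose of 0.043 mmol/kg, equimolar to 13 mg/kg cis-DDP. On days 3, 6 and 9, blood was drawn from the heart under ether anesthesia and stored frozen. BUN was measured later by a modified urease indophenol method. Results are mean ± SD, mg/100 mL blood, compared with untreated controls.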

Mus musculus [24] = assay: Blood urea nitrogen values in ICR mice after intraperitoneal administration at an equivalent molar dose of the LD50 of […](13 mg/kg) on day 6; assay type: functional, organism-based; in short: as §4
Mus musculus [25] = assay: Blood urea nitrogen values in ICR mice after intraperitoneal administration at an equivalent molar dose of the LD50 of […](13 mg/kg) on day 9; assay type: functional, organism-based; in short: as §4
Mus musculus [26] = assay: Effect on body weight in ICR mice was determined after intraperitoneal administration on day 3; assay type: functional, organism-based
In short: (§5)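 ICR mice (25-30 weeks, 39 ± 4 g), 5-6 per group, given one ip dose of 0.043 mmol/kg, equimolar to 13 mg/kg cis-DDP. Body and kidney weights were taken on days 3, 6 and 9 and compared with untreated controls. Weights are paired, mean ± SD.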

Mus musculus [27] = assay: Effect on body weight in ICR mice was determined after intraperitoneal administration on day 6; assay type: functional, organism-based; in short: as §5
Mus musculus [28] = assay: Effect on body weight in ICR mice was determined after intraperitoneal administration on day 9; assay type: functional, organism-based; in short: as §5
Mus musculus [29] = assay: Effect on kidney weight in ICR mice was determined after intraperitoneal administration on day 3; assay type: functional, organism-based; in short: as §5
Mus musculus [30] = assay: Effect on kidney weight in ICR mice was determined after intraperitoneal administration on day 6; assay type: functional, organism-based; in short: as §5
Mus musculus [31] = assay: Effect on kidney weight in ICR mice was determined after intraperitoneal administration on day 9; assay type: functional, organism-based; in short: as §5
L1210 [32] = assay: Median survival time (MST) of mice bearing L1210 cells was determined at a dose of 115 mg/kg x 2 days administered ip; Toxic.; assay type: functional, organism-based; design: dose 115 mg/kg; conditions: Mus musculus; in short: as §3

Work on `N=c1c2ccn(C3O[C@H](CO)[C@@H](O)[C@H]3O)c2ncn1N` (stereo partly drawn) yielded a T/C (L1210 [1]) of 95%, a T/C (L1210 [2]) of 110% and an IC50 (L1210 [3]) of 8.5 µM. For the same compound, the IC50 (L1210 [4]) was 2.7 mg/L (≈ 9.6 µM), the MST (L1210 [5]) was 9.5 days and the MST (L1210 [6]) was 11 days.
For `N=c1ccn([C@@H]2O[C@H](CO)[C@@H](O)[C@H]2O)c(=O)n1N`, the IC50 (L1210 [4]) was 400 µg/mL and 1.36 mM.
Compound `N=c1ccn([C@@H]2O[C@H](CO)[C@@H](O)[C@@H]2O)c(=O)n1N` has a T/C (L1210 [7]) of 100%, a T/C (L1210 [8]) of 95% and an IC50 (L1210 [9]) of 1530 µM. The IC50 (L1210 [4]) was 45 mg/L (≈ 174 µM), the MST (L1210 [5]) was 10 days and the MST (L1210 [6]) was 9.5 days.
With `N=c1ccn([C@H]2C[C@H](O)[C@@H](CO)O2)c(=O)n1N` the IC50 (L1210 [4]) was 2000 µg/mL and 7.18 mM.
In the case of “3-amino-2'-deoxycytidine hydrochloridecis-DDP”, the MST (L1210 [10]) is reported as “Toxic” and the MST (L1210 [11]) is reported as “Toxic”.
“3-amino-2'-deoxycytidine-dichloroplatinum (II)” was tested, and the MST (L1210 [12]) was “Toxic”, the T/C (L1210 [13]) was 125% and the T/C (L1210 [14]) was 181%. For the same compound, the T/C (L1210 [15]) was 106%, the T/C (L1210 [16]) was 131% and the T/C (L1210 [17]) was 162%. It also gave an MST (L1210 [18]) of 13 days, an MST (L1210 [19]) of 10.5 days and an MST (L1210 [20]) of 14.5 days. The MST (L1210 [21]) was 8.5 days, the MST (L1210 [22]) was 10 days and the Blood urea nitrogen (Mus musculus [23]) was 27.2 mg 100ml-1. The Blood urea nitrogen (Mus musculus [24]) was 28 mg 100ml-1, the Blood urea nitrogen (Mus musculus [25]) was 26 mg 100ml-1 and the Body weight (Mus musculus [26]) was 38.3. The Body weight (Mus musculus [27]) was 39.3, the Body weight (Mus musculus [28]) was 35.5 and the Kidney weight (Mus musculus [29]) was 626. It also gave a Kidney weight (Mus musculus [30]) of 654 and a Kidney weight (Mus musculus [31]) of 634.
With 3-amino-cytidine hydrochloridecis-DDP the MST (L1210 [32]) was “Toxic” and the MST (L1210 [11]) was “Toxic”.
